# High-throughput results (PubChem BioAssay)
# The list is not random: actives were taken first. Their share in the collection is about 2.8%.
# CAL PDZ FP-1 = CAL PDZ peptide-binding inhibitors, primary screen, biochemical, fluorescence polarization, Cer-tagged CAL PDZ, HTS | Golgi-associated PDZ and coiled-coil motif-containing protein (Homo sapiens), Q9HD26 | purified CAL PDZ, TMR-peptide fluorescence polarization, 1 h | inhibition, % at 20 µM | 0.02% of 330,000 active;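 active = highest replicate inhibition of at least 40%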;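 note: plate controls were DMSO neutral control wells for no effect and unlabeled competitor peptide control wells for full effect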
#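 Read-out basis: mP drop reported as inhibition | Assay system: Tagged CAL PDZ protein CerCALP, purified | Benchmarks: Unlabelled peptide for full inhibition, DMSO wells as neutral | Schedule: 1 h incubation at room temperature before polarization reading | Buffer or medium: Sodium phosphate/NaCl buffer pH 7.4 with TCEP, IgG, Thesit | Doses: Single point, 20 µM | Measured by: Fluorescence polarization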
# SR-BI uptake up = activators of SR-BI mediated DiI-HDL uptake, primary screen, ldlA[mSR-BI] CHO cells, DiI fluorescence; AID 504775, 2011; 3 h; 100 = double the neutral-control signal; 0.096% of 320,000 active; activation, % at 12.5 µM;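 active = mean replicate activation of at least 60% and every replicate at or above 60%; inconclusive = mean or all-replicate condition met, but not both; inactive = mean below 60% and not all replicates reaching 60%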;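 note: 0% = median plate neutral-control signal and 100% = twice that signal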
#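 System: LDL receptor-deficient CHO ldlA cells overexpressing murine SR-BI | Timing: 3 h uptake period with compound, 37 °C | Medium: HEPES-buffered (25 mM, pH 7.4) F12 plus 0.5% BSA | Dosing: Single-point compound dose | Signal: Bottom-read fluorescence, 550/595 nm | Read-out: Retained DiI signal reflecting DiI-HDL uptake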
# dFosB activator = activators of delta FosB homodimer, primary screen, biochemical, fluorescence polarization, TAMRA-CDK5 oligo, single point. purified delta FosB; percent of positive-control signal above neutral wells. activation, % at 25 µM. 0.99% of 340,000 active;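 active = mean activation above about 17%, with every replicate also reaching it, limit read from the data, passing the limit was not always enough; inconclusive = only one of the two conditions met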
# Target sequence (P13346 whole entry, looked up): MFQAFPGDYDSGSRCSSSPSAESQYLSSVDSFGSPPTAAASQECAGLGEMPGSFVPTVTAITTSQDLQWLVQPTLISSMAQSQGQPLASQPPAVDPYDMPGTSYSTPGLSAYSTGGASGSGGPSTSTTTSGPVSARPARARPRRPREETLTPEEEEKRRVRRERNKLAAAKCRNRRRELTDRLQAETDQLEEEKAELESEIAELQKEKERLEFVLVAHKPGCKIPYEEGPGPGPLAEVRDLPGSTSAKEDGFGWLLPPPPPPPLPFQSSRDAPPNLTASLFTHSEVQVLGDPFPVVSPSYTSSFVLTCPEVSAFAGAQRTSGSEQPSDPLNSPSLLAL
# CAL PDZ FP-2 = untagged CAL PDZ binding inhibitors, primary screen, biochemical, fluorescence polarization, HTS | AID 602252, 2012 | purified CAL PDZ, TMR-peptide fluorescence polarization, 1 h | inhibition, % at 24.9 µM | 0.92% of 300,000 active;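 active = mean inhibition of at least 30% with at least half of replicates also reaching 30%; inconclusive = no clear call, values can overlap the other calls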;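 note: 0% = DMSO neutral control and 100% = excess unlabeled competitor peptide PRC23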
# SR-BI HDL uptake = inhibitors of SR-BI mediated HDL lipid uptake, primary screen, ldlA[mSR-BI] cells, fluorescence, single point. 0.96% of 320,000 active. ldlA[mSR-BI] CHO cells, DiI-HDL uptake fluorescence, 3 h. inhibition, % at 12.5 µM. AID 488896, 2010. Scavenger receptor class B member 1 (Mus musculus), Q61009;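 active = mean replicate inhibition of at least 70% and a set share of replicates each scoring 70 or more; inconclusive = meets just one of the two criteria; inactive = fails both criteria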;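 note: 0% = median of neutral control wells and 100% = median of positive control wells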
# An asterisk follows results filed as active; ? = inconclusive; / = not tested or not shown.
SMILES,CAL PDZ FP-1,SR-BI uptake up,dFosB activator,CAL PDZ FP-2,SR-BI HDL uptake
Cc1ccnc(SC2CC(=O)N(c3ccc(F)cc3)C2=O)n1 (centres undefined),-1.9,343.9*,1.0,-1.5,-343.9
O=C(Cn1ncc2c([nH]c3ccccc32)c1=O)N1CCOCC1,-1.0,8.1,-2.8,39.0*,-8.1
NC1=NC(c2ccccc2)=NC1(NC(=O)c1ccccc1)C(Cl)Cl (centres undefined),-3.6,16.8,-3.8,-6.1,-16.8
COc1ccc(NC(=O)CCc2nnc3ccc(N4CCN(c5cccc(OC)c5)CC4)nn23)cc1,-2.0,/,-12.6,-4.4,-2.0
Cc1ccc(S(=O)(=O)N(C)C)cc1NC(=O)COC(=O)Cc1ccccc1F,-0.7,5.4,-1.5,-1.0,-5.4
C/C(=N\NC(=O)c1nnn(-c2nonc2N)c1-c1ccccc1)c1ccccc1O,1.6,-86.3,33.3*,-1.2,86.3*
O=[N+]([O-])c1ccc(/C=N/Nc2nc(-c3ccccc3)c3cc(Br)ccc3n2)o1,1.3,-36.9,22.9*,0.7,36.9
O=C(NC1CCCC1)C1CCN(C(=O)c2cc(Cl)ccc2Cl)CC1,-5.5,-3.4,0.6,-23.3,3.4
Cc1ccc(CCN2CC(C(=O)NCCCN3CCC(C)CC3)CC2=O)cc1 (centres undefined),-0.8,15.4,-2.9,-2.0,-15.4
CC(C)c1c(Cl)c(O)c(-c2ccccc2)c(=O)n1-c1ccc(F)cc1,-0.5,2.5,-0.9,38.0*,-2.5
CCCN(CCC)Cc1c(C(=O)N/N=C/C(C)=C\c2ccco2)nnn1-c1nonc1N,-0.4,-3.7,-19.4,65.9*,3.7
Cc1cc(C)c(NC(=O)Cn2nnc(C(=O)NCCc3ccccc3)c2N)c(C)c1,-1.9,19.3,0.7,-0.5,-19.3
COc1ccc(OC)c(/C=C/C(=O)N(C)CC(=O)Nc2ccc(N3CCOCC3)cc2)c1,-0.9,-21.7,-7.6,/,21.7
COc1ccc(NC(=O)c2cc(-c3ccccc3O)n[nH]2)cc1Cl,-0.8,-22.0,25.5*,-1.9,22.0
CCc1nccn1S(=O)(=O)c1cc(OC)ccc1OC,0.4,15.2,-5.0,-0.1,-15.2
CCOc1ccc(-c2c(C(=O)N/N=C/c3cccs3)nnn2-c2nonc2N)cc1,-2.1,-80.7,-1.1,-2.2,80.7*
Cc1cc(NC(=O)CSc2nnc(-c3ccoc3C)n2N)no1,-3.6,3.5,0.3,-1.5,-3.5
CC(OC(=O)/C=C/c1ccccc1Cl)C(=O)NC1CCCCC1C (centres undefined),-1.8,15.2,0.2,1.3,-15.2
COc1cccc(/C=C2\SC(=S)N(CCC(=O)NCCc3ccc(O)cc3)C2=O)c1,0.3,-8.5,13.6,80.0*,8.5
COc1ccccc1CCNC(=O)c1cccc(NC(=O)CC2SC(N3CCCCC3)=NC2=O)c1 (centres undefined),-1.1,-80.5,-19.7,-0.8,80.5*
CCCc1cc(C(=O)OC)c2ccccc2n1,-0.4,76.7*,4.1,-6.2,-76.8
CCN(c1ccccc1)S(=O)(=O)c1nnc(NC(=O)C(C)(C)C)s1,0.3,-2.5,-1.6,-2.8,2.5
CC(C)c1ccc(N(CC(=O)NCc2ccco2)C(=O)CCC(=O)Nc2nccs2)cc1,-2.9,/,-18.1,-2.2,/
COc1cccc(OC)c1C(=O)Nc1ccc2c(c1)N(S(=O)(=O)c1cccs1)CCC2,-3.8,-76.6,3.2,-5.2,76.6*
Cc1ccnc(SCC(=O)Nc2sccc2C#N)n1,-0.5,-7.8,-4.4,38.8*,7.8
COc1ccccc1OCC(=O)Nc1nc(-c2ccc(S(=O)(=O)N3CCOCC3)cc2)cs1,/,-73.0,-2.8,-3.2,73.0*
Cc1cc(C)cc(NC(=O)c2cc3c(=O)n4ccccc4nc3s2)c1,-2.4,-78.0,-1.5,0.9,78.0*
O=C(Nc1ccc(-c2nc3ccccc3o2)cc1)c1ccc(N2CCOCC2)c([N+](=O)[O-])c1,-1.7,-81.2,-1.5,-5.0,81.2*
CN(C)CCNC(=O)c1cccc2nc3c(ccc4ccccc43)nc12,3.1,2.9,72.7*,1.7,-2.9
